Reference: ChEMBL document CHEMBL1129572, “Synthesis and pharmacological properties of novel 8-substituted imidazobenzodiazepines: high-affinity, selective probes for alpha 5-containing GABAA receptors” (J Med Chem, 1996)
pIC50, pKi: −log10 of the molar value.

Experiments:
[1] = biological target: T1, GABA-A receptor; alpha-1/beta-2/gamma-2 (Homo sapiens, UniProt P14867+P18507+P47870); experiment: Binding affinity for human GABA-A receptor alpha-1-beta-2-gamma-2 expressed in L(tk-) cell membranes
T1 sequence (P14867 whole entry): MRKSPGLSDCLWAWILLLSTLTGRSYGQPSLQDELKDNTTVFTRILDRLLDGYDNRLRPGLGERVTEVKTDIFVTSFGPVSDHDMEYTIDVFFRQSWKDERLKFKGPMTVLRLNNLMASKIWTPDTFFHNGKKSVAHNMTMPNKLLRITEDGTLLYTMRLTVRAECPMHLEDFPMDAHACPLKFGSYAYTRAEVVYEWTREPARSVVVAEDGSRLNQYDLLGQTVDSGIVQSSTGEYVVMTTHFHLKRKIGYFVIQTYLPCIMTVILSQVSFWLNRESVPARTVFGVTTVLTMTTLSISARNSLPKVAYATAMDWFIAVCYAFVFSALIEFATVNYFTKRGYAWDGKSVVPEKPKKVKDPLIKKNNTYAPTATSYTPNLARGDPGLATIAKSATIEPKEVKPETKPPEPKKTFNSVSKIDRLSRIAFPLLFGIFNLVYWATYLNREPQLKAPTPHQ
T1 sequence (P47870 whole entry): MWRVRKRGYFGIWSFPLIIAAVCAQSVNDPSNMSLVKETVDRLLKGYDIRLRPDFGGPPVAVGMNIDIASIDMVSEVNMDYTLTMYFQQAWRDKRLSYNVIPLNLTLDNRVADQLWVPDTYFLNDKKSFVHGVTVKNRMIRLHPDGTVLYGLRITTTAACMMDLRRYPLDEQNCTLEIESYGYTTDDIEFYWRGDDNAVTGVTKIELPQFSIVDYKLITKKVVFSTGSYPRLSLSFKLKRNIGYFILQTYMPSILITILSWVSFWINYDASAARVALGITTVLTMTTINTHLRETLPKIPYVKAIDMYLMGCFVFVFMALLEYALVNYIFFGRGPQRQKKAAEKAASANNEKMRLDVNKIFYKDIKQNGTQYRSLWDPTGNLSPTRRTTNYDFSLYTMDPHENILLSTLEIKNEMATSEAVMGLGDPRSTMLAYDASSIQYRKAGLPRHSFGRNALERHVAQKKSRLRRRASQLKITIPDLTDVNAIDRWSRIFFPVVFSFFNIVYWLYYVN
T1 sequence (P18507 whole entry): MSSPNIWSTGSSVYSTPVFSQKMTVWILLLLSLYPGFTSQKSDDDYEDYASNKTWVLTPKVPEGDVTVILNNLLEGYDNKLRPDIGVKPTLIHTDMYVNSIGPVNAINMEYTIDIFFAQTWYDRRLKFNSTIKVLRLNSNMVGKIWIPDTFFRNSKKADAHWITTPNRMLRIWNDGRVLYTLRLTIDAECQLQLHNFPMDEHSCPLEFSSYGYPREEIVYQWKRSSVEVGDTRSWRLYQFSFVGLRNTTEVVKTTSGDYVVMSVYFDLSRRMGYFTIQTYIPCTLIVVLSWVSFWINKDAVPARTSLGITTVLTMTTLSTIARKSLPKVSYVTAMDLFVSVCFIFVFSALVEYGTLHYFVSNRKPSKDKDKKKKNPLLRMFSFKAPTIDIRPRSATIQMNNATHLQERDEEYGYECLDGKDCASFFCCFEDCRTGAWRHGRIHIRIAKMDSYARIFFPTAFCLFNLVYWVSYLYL

[2] = biological target: GABA A receptor alpha-6/beta-2/gamma-2 (Homo sapiens, UniProt P18507+P47870+Q16445); experiment: Binding affinity for human GABA-A receptor alpha-6-beta-2-gamma-2 expressed in L(tk-) cell membranes
[3] = biological target: T2, GABA A receptor alpha-3/beta-2/gamma-2 (Homo sapiens, UniProt P18507+P34903+P47870); experiment: Binding affinity for human GABA-A receptor alpha-3-beta-2-gamma-2 expressed in L(tk-) cell membranes
T2 sequence (P47870 whole entry): T1 sequence (P47870 whole entry)
T2 sequence (P18507 whole entry): T1 sequence (P18507 whole entry)
T2 sequence (P34903 whole entry): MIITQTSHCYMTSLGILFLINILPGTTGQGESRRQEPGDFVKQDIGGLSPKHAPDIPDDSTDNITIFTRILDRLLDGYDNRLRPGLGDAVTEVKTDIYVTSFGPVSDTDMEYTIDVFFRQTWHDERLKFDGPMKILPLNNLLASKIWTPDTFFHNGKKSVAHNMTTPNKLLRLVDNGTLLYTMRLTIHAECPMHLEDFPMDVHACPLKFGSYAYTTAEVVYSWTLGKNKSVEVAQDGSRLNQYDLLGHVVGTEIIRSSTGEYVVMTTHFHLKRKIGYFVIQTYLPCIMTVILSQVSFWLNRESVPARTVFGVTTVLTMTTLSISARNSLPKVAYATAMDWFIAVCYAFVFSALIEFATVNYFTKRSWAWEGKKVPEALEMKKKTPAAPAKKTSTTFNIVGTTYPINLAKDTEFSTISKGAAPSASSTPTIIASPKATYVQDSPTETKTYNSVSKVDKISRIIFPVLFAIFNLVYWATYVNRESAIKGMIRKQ

[4] = Binding affinity for human GABA-A receptor alpha-5--beta-2-gamma-2 expressed in L(tk-) cell membranes
In short: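 Competition binding on membranes of Ltk cells expressing human αxβ2γ2 receptors. Radioligand was [3H]Ro 15-1788, or [3H]Ro 15-4513 for α6β2γ2. Ki is the mean of two determinations differing by less than 10%.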

[5] = biological target: T3, GABA A receptor alpha-2/beta-2/gamma-2 (Homo sapiens, UniProt P18507+P47869+P47870); experiment: Binding affinity for human GABA-A receptor alpha-2-beta-2-gamma-2 expressed in L(tk-) cell membranes
T3 sequence (P47870 whole entry): T1 sequence (P47870 whole entry)
T3 sequence (P18507 whole entry): T1 sequence (P18507 whole entry)
T3 sequence (P47869 whole entry): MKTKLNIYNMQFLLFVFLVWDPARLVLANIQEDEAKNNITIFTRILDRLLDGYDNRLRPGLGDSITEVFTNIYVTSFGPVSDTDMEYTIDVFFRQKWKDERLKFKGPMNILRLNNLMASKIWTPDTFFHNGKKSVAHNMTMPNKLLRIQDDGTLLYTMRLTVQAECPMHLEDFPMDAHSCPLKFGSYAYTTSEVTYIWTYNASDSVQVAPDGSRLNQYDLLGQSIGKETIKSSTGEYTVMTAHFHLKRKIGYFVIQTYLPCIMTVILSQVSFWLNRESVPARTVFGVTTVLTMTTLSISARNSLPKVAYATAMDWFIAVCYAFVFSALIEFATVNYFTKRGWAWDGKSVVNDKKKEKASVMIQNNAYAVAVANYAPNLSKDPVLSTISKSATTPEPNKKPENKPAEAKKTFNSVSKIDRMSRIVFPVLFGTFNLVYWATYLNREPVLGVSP

Homo sapiens = species on record: Homo sapiens; experiment: Relative binding affinity for GABA-A receptor alpha-5 over alpha1 subunits
Mus musculus [6] = species on record: Mus musculus; experiment: Convulsant activity was evaluated; type: functional
In short: (§1)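 Adult male NIH/Swiss mice (~30 g) got a single ip injection of graded doses (up to 40 or 80 mg/kg) or vehicle, suspended in 10% diluted Emulphor:90% saline with warming and sonication. They were observed 10 min; tonic/clonic convulsions with loss of righting reflex were scored. CD50 is the dose seizing half the maximal number convulsing, by nonlinear regression.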

Mus musculus [7] = species on record: Mus musculus; experiment: Dose required for 50% seizure of maximum number of animals; type: functional; in short: as §1
Mus musculus [8] = species on record: Mus musculus; experiment: Anticonvulsant activity against convulsions induced by Compound 9; type: functional
In short: (§2)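 Male NIH/Swiss mice (~30 g) given graded ip doses of zolpidem, flumazenil or vehicle in 10% diluted Emulphor:90% saline. 10 min later they were challenged ip with DMCM (7.5 mg/kg) or the convulsant test ligand (20 mg/kg). Convulsions were observed; N = 5–10 per dose. ED50 came from nonlinear regression.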

Mus musculus [9] = species on record: Mus musculus; experiment: Anticonvulsant activity against convulsions induced by DMCM; type: functional; in short: as §2
Mus musculus [10] = species on record: Mus musculus; experiment: Convulsant activity was evaluated in mice; type: functional; in short: as §1
Mus musculus [11] = species on record: Mus musculus; experiment: Proconvulsant potency at which 50% of the animals (mice) convulsed 15 min after receiving PTZ.; type: functional; conditions: read-out: PD50
In short: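 Mice got a single ip dose of the ligand or vehicle, then PTZ (40 mg/kg ip) 15 min later, and were observed 10 min. N = 5–10 per group. PD50 is the dose at which 50% of animals convulsed, by nonlinear regression.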

[12] = biological target: T4, Gamma-aminobutyric acid receptor subunit alpha-5 (Rattus norvegicus, UniProt P19969); experiment: Inhibition of [3H]flunitrazepam binding to alpha-5 GABA-A receptor of rat hippocampal membranes; type: cell membranes, Membrane
In short: (§3)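 Male Sprague–Dawley rat hippocampal or cerebellar membranes, washed in 50 mM Tris-citrate pH 7.4. They were incubated with ~1 nM [3H]flunitrazepam (final) plus NaCl, 120 min at 0–4 °C, then filtered. Nonspecific binding was set with 10 µM Ro 15-1788. IC50 used 8–12 concentrations; hippocampal data were fitted two-site (F test). Four experiments, mean ± SEM.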

[13] = biological target: GABA-A receptor; anion channel; experiment: Inhibition of [3H]flunitrazepam binding to GABA-A receptor of rat cerebral membranes; type: cell membranes, Membrane; in short: as §3
[14] = biological target: T4, Gamma-aminobutyric acid receptor subunit alpha-5; experiment: Inhibition of [3H]flunitrazepam binding to high affinity GABA-A receptor of rat hippocampal membranes; type: cell membranes, Membrane; in short: as §3
[15] = biological target: GABA-A receptor; anion channel; experiment: (§4) Inhibition of [3H]flunitrazepam binding to low affinity GABA-A receptor of rat hippocampal membranes; type: cell membranes, Membrane; in short: as §3
[16] = biological target: GABA-A receptor; anion channel; experiment: as §4; type: cell membranes, Membrane; in short: as §3; remark: listed apart in the source
[17] = biological target: T4, Gamma-aminobutyric acid receptor subunit alpha-5; experiment: Inhibition of [3H]flunitrazepam binding to alpha5 GABA-A receptor of rat hippocampal membranes; type: cell membranes, Membrane; in short: as §3

T4 sequence (P19969 whole entry): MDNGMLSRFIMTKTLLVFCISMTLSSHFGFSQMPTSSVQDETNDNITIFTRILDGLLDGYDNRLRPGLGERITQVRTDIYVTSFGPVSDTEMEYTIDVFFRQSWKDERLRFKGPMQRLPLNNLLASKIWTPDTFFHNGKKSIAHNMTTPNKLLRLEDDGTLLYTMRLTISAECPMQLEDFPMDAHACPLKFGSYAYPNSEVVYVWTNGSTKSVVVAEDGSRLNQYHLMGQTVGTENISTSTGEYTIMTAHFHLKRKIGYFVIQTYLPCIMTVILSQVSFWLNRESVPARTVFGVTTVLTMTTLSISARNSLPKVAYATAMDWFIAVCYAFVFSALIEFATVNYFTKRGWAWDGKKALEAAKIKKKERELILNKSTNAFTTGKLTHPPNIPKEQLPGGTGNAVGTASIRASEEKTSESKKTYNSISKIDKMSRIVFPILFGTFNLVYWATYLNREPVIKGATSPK
Chain of GABA A receptor alpha-6/beta-2/gamma-2 (Q16445 whole entry, one chain of several): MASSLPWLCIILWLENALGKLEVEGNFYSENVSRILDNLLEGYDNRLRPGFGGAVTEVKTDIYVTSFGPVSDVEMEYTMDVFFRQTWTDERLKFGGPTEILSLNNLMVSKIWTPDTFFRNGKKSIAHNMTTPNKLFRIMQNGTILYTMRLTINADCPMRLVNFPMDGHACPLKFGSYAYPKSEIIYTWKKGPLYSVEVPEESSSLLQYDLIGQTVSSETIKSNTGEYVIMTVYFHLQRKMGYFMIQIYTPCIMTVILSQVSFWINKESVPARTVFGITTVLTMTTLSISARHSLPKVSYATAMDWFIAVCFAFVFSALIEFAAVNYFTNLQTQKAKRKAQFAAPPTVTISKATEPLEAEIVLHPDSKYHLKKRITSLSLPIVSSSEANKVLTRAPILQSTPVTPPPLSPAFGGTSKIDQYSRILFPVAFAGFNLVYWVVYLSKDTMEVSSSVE

Compound	pKi [1]	pKi [2]	pKi [3]	pKi [4]	pKi [5]	Ratio (Homo sapiens)	CD50 (Mus musculus [7]) [mg/kg]	other results
CCOC(=O)c1ncn2c1CN(C)C(=O)c1cc(CC)ccc1-2	7.69	6.75	7.58	8.82	7.57	13.8	–	–
C#Cc1ccc2c(c1)C(=O)N(C)Cc1c(C(=O)OCC)ncn1-2	7.55	7.54	7.59	9.30	7.67	60	24	Activity (Mus musculus [6]): 70%
CCOC(=O)c1ncn2c1CN(C)C(=O)c1cc(N=[N+]=[N-])ccc1-2 [Ro-154513]	–	–	–	9.59	–	–	–	–
CN1Cc2c(C(=O)OC(C)(C)C)ncn2-c2ccc(Br)cc2C1=O	7.94	8.03	8.04	9.30	7.97	24	–	–
Cc1ccc(-c2nc3ccc(C)cn3c2CC(=O)N(C)C)cc1 [ZOLPIDEM]	–	–	–	–	–	–	–	ED50 (Mus musculus [8]): 7 mg/kg; ED50 (Mus musculus [9]): 0.4 mg/kg
CN1Cc2c(C(=O)OC(C)(C)C)ncn2-c2ccc(C#C[Si](C)(C)C)cc2C1=O	6.71	7.23	6.59	8.58	6.85	75.5	2.3	Activity (Mus musculus [10]): 22%; ED50 (Mus musculus [11]): 40 mg/kg
CCOC(=O)c1ncn2c1CN(C)C(=O)c1cc(C#CC[Si](C)(C)C)ccc1-2	< 6.52	< 6.52	< 6.52	< 6.52	< 6.52	–	–	–
C#Cc1ccc2c(c1)C(=O)N(C)Cc1c(C(=O)OC(C)(C)C)ncn1-2	7.57	8.29	7.73	9.40	7.58	67.3	5.9	pIC50 [12]: 9.48; pIC50 [13]: 7.10; pIC50 [14]: 9.22; pIC50 [15]: 7.07; pIC50 [16]: 7.15; pIC50 [17]: 7.17; Activity (Mus musculus [10]): 80%
CCOC(=O)c1ncn2c1CN(C)C(=O)c1cc(C#C[Si](C)(C)C)ccc1-2	–	6.94	6.70	8.30	6.85	24	70.9	Activity (Mus musculus [10]): 85%
CCc1ccc2c(c1)C(=O)N(C)Cc1c(C(=O)OC(C)(C)C)ncn1-2	7.83	7.64	7.60	8.77	7.25	8.6	–	–
CC#Cc1ccc2c(c1)C(=O)N(C)Cc1c(C(=O)OCC)ncn1-2	8.00	< 7.00	7.78	8.77	7.65	6	–	–
CCOC(=O)c1ncn2c1CN(C)C(=O)c1cc(F)ccc1-2 [FLUMAZENIL]	–	–	–	–	–	–	–	ED50 (Mus musculus [8]): 3.8 mg/kg; ED50 (Mus musculus [9]): 2.3 mg/kg
